Measured values from ChEMBL document CHEMBL4251566 (Eur J Med Chem, 2018).

What was measured:
Ramos [1] = experiment: Induction of apoptosis in human Ramos cells assessed as necrotic cells at 5 uM after 72 hrs by Annexin V-FITC/propidium iodide staining based flow cytometry (reference value: 0.7%); format: functional
Ramos [2] = experiment: Induction of apoptosis in human Ramos cells assessed as total apoptosis rate at 10 uM after 72 hrs by Annexin V-FITC/propidium iodide staining based flow cytometry relative to control
Ramos [3] = experiment: Induction of apoptosis in human Ramos cells assessed as viable cells at 5 uM after 72 hrs by Annexin V-FITC/propidium iodide staining based flow cytometry (reference value: 98.7%); format: functional; details: read-out: Activity
PBMC = experiment: Cytotoxicity against human PBMCs assessed as induction of morphological changes at <10 uM after 24 hrs by AO/PI staining-based phase contrast microscopy; format: cell-based
Ramos [4] = experiment: Induction of apoptosis in human Ramos cells assessed as late apoptotic cells at 5 uM after 72 hrs by Annexin V-FITC/propidium iodide staining based flow cytometry (reference value: 0.5%); format: functional
NAMALVA = experiment: Antiproliferative activity against human NAMALWA cells after 72 hrs by CCK-8 assay; format: functional, cell-based
Method in brief: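 CCK-8 viability assay. Cells were seeded at 3000/well in RPMI-1640 with 10% FBS at 37 °C, 5% CO2, for 4 h before treatment. Exposure was 72 h at five concentrations (1.25, 5, 10, 20, 40 µM), each in five replicates. Absorbance was read at 450 nm. IC50 came from dose-response curves, as the mean of at least three separate experiments.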

Ramos [5] = experiment: Induction of apoptosis in human Ramos cells assessed as viable cells at 10 uM after 72 hrs by Annexin V-FITC/propidium iodide staining based flow cytometry (reference value: 98.7%); format: functional; details: read-out: Activity
Mus musculus = experiment: Toxicity in CB17/SCID mouse xenografted with Ramos cells assessed as change in body weight at 60 mg/kg, po qd for 14 days; format: organism-based; details: in vivo, 336 h
Method in brief: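 Female CB17/SCID mice, 5–6 weeks old and 20–25 g, received 3×10⁶ Ramos cells in 0.1 mL PBS subcutaneously in the right axilla. From day 3 after implantation, dosing was oral at 30 or 60 mg/kg for 14 days; vehicle controls got oral 25% PEG-400. Tumor volume was A×B²/2 from caliper diameters. Tumor weight was taken at sacrifice, and body weight was tracked. n = 5.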

Ramos [6] = experiment: Induction of apoptosis in human Ramos cells assessed as total apoptosis rate at 20 uM after 72 hrs by Annexin V-FITC/propidium iodide staining based flow cytometry relative to control
Ramos [7] = experiment: Induction of apoptosis in human Ramos cells assessed as late apoptotic cells at 10 uM after 72 hrs by Annexin V-FITC/propidium iodide staining based flow cytometry (reference value: 0.5%); format: functional
Ramos [8] = experiment: Induction of apoptosis in human Ramos cells assessed as total apoptosis rate at 5 uM after 72 hrs by Annexin V-FITC/propidium iodide staining based flow cytometry relative to control
Ramos [9] = experiment: Induction of apoptosis in human Ramos cells assessed as viable cells at 20 uM after 72 hrs by Annexin V-FITC/propidium iodide staining based flow cytometry (reference value: 98.7%); format: functional; details: read-out: Activity

SMILES | Activity (Ramos [1]) | Activity (Ramos [2]) | viability at 5 µM (Ramos [3]) | Activity (PBMC) | Activity (Ramos [4]) | IC50 (NAMALVA) | viability at 10 µM (Ramos [5]) | Activity (Mus musculus) | Activity (Ramos [6]) | Activity (Ramos [7]) | Activity (Ramos [8]) | viability at 20 µM (Ramos [9])
C=CC(=O)Nc1cccc(Nc2nc(Nc3ccc(OCC(=O)N4CCOCC4)c(Cl)c3)ncc2Cl)c1 | 0.9% | 69.9% | 37.2% | Non-Toxic | 7% | 6.45 µM | 29% | <= 5% | 79.5% | 10.9% | 61.8% | 20.1%
C=CC(=O)Nc1cccc(Nc2nc(Nc3ccc(OCCCN4CCOCC4)cc3)ncc2Cl)c1 | 6.6% | 77.2% | 34.4% | Non-Toxic | 8.2% | 8.23 µM | 20.1% | <= 5% | 80.2% | 9.6% | 59% | 16.3%
